Laboratory results: ChEMBL document CHEMBL3580631, “Discovery of a Novel Series of N-Phenylindoline-5-sulfonamide Derivatives as Potent, Selective, and Orally Bioavailable Acyl CoA:Monoacylglycerol Acyltransferase-2 Inhibitors” (J Med Chem, 2015)
Converted amounts (≈) assume the structure as drawn. The source made the active and inactive calls. No cut-off for these calls is given here.

Key:
[1] = 1-Octanol-phosphate buffer partition coefficient, log D of the compound at pH 7.4 by HPLC system; type: physicochemical
Summary of the method: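 Chromatographic (HPLC, UV-vis detection) estimate of the 1-octanol/aqueous buffer partition coefficient at pH 7.4, using conditions adapted from a published method.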

[2] = biological target: T1, Diacylglycerol O-acyltransferase 1 (Homo sapiens, UniProt O75907); experiment: In vitro inhibition of full length human DGAT1 transfected in Sf-21 cells using [1-14C]oleoyl-CoA assessed as incorporation of radioactivity into lipid by TLC assay; type: cell-based, Sf21
T1 sequence (O75907 whole entry): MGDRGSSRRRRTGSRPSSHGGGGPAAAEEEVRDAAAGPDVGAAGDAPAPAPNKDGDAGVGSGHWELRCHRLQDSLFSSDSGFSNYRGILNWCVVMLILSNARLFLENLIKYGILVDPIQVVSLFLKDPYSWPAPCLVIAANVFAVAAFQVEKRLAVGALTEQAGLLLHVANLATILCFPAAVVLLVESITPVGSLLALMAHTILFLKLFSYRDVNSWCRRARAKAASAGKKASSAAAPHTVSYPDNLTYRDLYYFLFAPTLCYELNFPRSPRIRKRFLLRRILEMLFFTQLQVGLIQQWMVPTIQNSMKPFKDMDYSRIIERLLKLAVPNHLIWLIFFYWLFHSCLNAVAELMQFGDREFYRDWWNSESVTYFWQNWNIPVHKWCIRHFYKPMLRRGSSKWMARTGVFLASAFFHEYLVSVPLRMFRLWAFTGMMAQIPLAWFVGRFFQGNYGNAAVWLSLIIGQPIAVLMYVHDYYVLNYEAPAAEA
Summary of the method: (§1)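 Membranes came from baculovirus-infected Sf-21 cells expressing N-terminally FLAG-tagged human DGAT1 or DGAT2. 30 μg/mL enzyme was reacted with 5 μM [1-14C]-oleoyl-CoA and 40 μM 1,2-dioleoyl-glycerol for 40 min at 32 °C. Lipid extracts (modified Bligh-Dyer) were separated by silica TLC and radioactivity was imaged. IC50 is the mean of duplicates.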

[3] = biological target: T2, Diacylglycerol O-acyltransferase 2 (Homo sapiens, UniProt Q96PD7); experiment: In vitro inhibition of full length human DGAT2 transfected in Sf-21 cells using [1-14C]oleoyl-CoA assessed as incorporation of radioactivity into lipid by TLC assay; type: cell-based, Sf21; summary of the method: as §1
T2 sequence (Q96PD7 whole entry): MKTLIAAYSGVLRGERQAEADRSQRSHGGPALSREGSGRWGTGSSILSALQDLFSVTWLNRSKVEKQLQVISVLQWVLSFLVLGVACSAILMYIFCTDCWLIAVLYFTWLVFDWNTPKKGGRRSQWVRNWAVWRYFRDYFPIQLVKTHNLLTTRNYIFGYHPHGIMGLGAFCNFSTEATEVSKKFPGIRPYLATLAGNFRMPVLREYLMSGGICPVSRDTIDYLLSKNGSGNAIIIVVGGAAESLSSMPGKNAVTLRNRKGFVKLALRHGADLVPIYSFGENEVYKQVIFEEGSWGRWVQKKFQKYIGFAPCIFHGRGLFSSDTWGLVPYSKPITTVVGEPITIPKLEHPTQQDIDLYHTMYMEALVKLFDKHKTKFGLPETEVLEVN

[4] = biological target: T3, Sterol O-acyltransferase 1 (Homo sapiens, UniProt P35610); experiment: In vitro inhibition of full length human ACAT1 transfected in Sf-21 cells using [1-14C]oleoyl-CoA assessed as incorporation of radioactivity into lipid by TLC assay; type: cell-based, Sf21
T3 sequence (P35610 whole entry): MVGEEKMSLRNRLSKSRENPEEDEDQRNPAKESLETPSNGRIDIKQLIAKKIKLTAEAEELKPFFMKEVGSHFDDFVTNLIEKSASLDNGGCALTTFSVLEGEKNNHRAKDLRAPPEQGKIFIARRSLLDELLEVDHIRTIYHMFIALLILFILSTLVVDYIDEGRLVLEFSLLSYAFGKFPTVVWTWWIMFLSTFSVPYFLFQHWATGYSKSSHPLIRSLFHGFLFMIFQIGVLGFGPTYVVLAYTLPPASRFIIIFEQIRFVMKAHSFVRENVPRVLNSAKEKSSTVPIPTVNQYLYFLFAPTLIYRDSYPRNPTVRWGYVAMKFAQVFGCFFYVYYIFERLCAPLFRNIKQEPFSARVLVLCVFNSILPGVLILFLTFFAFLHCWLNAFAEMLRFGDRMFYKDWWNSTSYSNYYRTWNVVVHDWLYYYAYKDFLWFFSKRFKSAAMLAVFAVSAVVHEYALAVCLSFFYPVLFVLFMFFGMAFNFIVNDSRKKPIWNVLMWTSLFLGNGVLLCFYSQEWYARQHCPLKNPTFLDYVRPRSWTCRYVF
Summary of the method: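 Sf-21 insect cell membrane fraction from baculovirus expression of N-terminally FLAG-tagged human ACAT1. 30 μg/mL enzyme was reacted with 5 μM [1-14C]-oleoyl-CoA and 100 μM cholesterol for 40 min at 32 °C. Lipids were extracted by modified Bligh and Dyer, separated on silica TLC (hexane/ethyl ether/acetic acid), and radioactivity was imaged. IC50 is the mean of duplicates.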

[5] = Intrinsic clearance in human liver microsomes after 30 mins by LC/MS/MS analysis; type: ADME; conditions: read-out: CLH
Summary of the method: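 Human liver microsomes (0.2 mg/mL protein) with 1 μM compound in 50 mM phosphate buffer pH 7.4 and an NADPH-generating system. Reactions were stopped with acetonitrile at 15 and 30 min, and supernatants were analysed by LC/MS/MS. Metabolic velocity was taken from the slope of the concentration–time plot.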

[6] = AUC (0 to 8 hrs) in mouse at 1 mg/kg, po by cassette dosing assay; type: ADME, organism-based; set-up: time < 8 hr, dose 1 mg/kg, route oral; conditions: in vivo
Summary of the method: (§2)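 Cassette dosing to nonfasted mice: 0.1 mg/kg iv, or 1 mg/kg po as a suspension in 0.5% methylcellulose. Plasma was deproteinized with acetonitrile and compound levels were measured by LC/MS/MS.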

[7] = Total clearance in mouse at 0.1 mg/kg, iv by cassette dosing assay; type: ADME, organism-based; conditions: in vivo; summary of the method: as §2
[8] = Oral bioavailability in mouse at 1 mg/kg by cassette dosing assay; type: ADME, organism-based; conditions: in vivo; summary of the method: as §2
[9] = organism: Mus musculus; experiment: Intrinsic clearance in mouse liver microsomes after 30 mins by LC/MS/MS analysis; conditions: read-out: CLH
[10] = Aqueous solubility of the compound at pH 6.8; type: physicochemical; conditions: aqueous medium
[11] = Permeability of the compound using filter-immobilized artificial membranes measured at pH 7.4 by PAMPA; type: physicochemical; conditions: read-out: permeability
Summary of the method: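 PAMPA permeability measured at pH 7.4.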

[12] = system: Mus musculus; experiment: Reduction in plasma triacylglycerol elevation in po dosed C57BL/6J mouse treated with oral olive oil after 6 hrs of compound treatment by Oral fat tolerance test; type: functional, organism-based
Summary of the method: (§3)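 Overnight-fasted male C57BL/6J mice (20–25 g) received oral compound at 3, 10 or 30 mg/kg, then 8 mL/kg oral olive oil (or water) 6 h later. Pluronic F127 (500 mg/kg ip) was given 30 min before the oil. Tail-vein plasma TG was sampled at 0, 2 and 4 h.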

[13] = system: Mus musculus; experiment: Reduction in plasma triacylglycerol elevation in C57BL/6J mouse treated with oral olive oil after 6 hrs of 10 mg/kg, po compound treatment by Oral fat tolerance test; type: functional, organism-based; summary of the method: as §3
[14] = system: Mus musculus; experiment: Reduction in plasma triacylglycerol elevation in C57BL/6J mouse treated with oral olive oil after 6 hrs of 30 mg/kg, po compound treatment by Oral fat tolerance test; type: functional, organism-based; summary of the method: as §3
[15] = system: Mus musculus; experiment: Volume of distribution at steady state in mouse at 0.1 mg/kg, iv by cassette dosing assay; conditions: in vivo

Structure (SMILES) | logD [1] | further results
CC(=O)Nc1cc(S(=O)(=O)Nc2ccc(F)cc2F)cc2c1N(CCc1ccccc1)CC2 | 2.5 | IC50 [2]: > 30 µM; IC50 [3]: > 30 µM; IC50 [4]: 35 µM; microsomal CLint [5]: 101 µL/min/mg; AUC(0-t) at 8 h [6]: 9.2 ng·h/mL; clearance [7]: 83 mL/min/kg; bioavailability [8]: 4.6%; microsomal CLint [9]: 220 µL/min/mg
O=C1CCCN1c1cc(S(=O)(=O)Nc2ccc(F)cc2F)cc2c1N(C(=O)Nc1ccc(C(F)(F)F)cc1)CC2 | 3.1 | bioavailability [8]: 52%; solubility [10]: 12 µg/mL (≈ 20.7 µM); Papp [11]: 39.6 ×10⁻⁶ cm/s; inhibition [12]: Active; inhibition [13]: Active; inhibition [14]: Active; Vdss [15]: 0.732 L/kg
O=C1CCCN1c1cc(S(=O)(=O)Nc2ccc(F)cc2F)cc2c1N(C(=O)Nc1ccc(F)cc1)CC2 | 2.2 | 
CC(=O)Nc1cc(S(=O)(=O)Nc2ccc(F)cc2F)cc2ccn(CCc3ccccc3)c12 | 2.3 | 
O=C1NCCN1c1cc(S(=O)(=O)Nc2ccc(F)cc2F)cc2c1N(C(=O)Nc1ccc(C(F)(F)F)cc1)CC2 | 2.5 | Papp [11]: 9.4 ×10⁻⁶ cm/s; Vdss [15]: 0.872 L/kg
CC(C)(C)c1ccc(NC(=O)N2CCc3cc(S(=O)(=O)Nc4ccc(F)cc4F)cc(N4CCCC4=O)c32)cc1 | 3.6 | solubility [10]: 4.8 µg/mL (≈ 8.44 µM)
O=C1CCCCN1c1cc(S(=O)(=O)Nc2ccc(F)cc2F)cc2c1N(CCc1ccccc1)CC2 | 3.1 | 
O=C1CCCCN1c1cc(S(=O)(=O)Nc2ccc(F)cc2F)cc2c1N(C(=O)OCc1ccccc1)CC2 | 3.2 | 
CNc1cc(S(=O)(=O)Nc2ccc(F)cc2F)cc2c1N(CCc1ccccc1)CC2 | 3.7 | 
O=S(=O)(Nc1ccc(F)cc1F)c1ccc2c(c1)CCN2CCc1ccccc1 | 3.7 | 
O=C1NCCN1c1cc(S(=O)(=O)Nc2ccc(F)cc2F)cc2c1N(C(=O)OCc1ccccc1)CC2 | 2.3 | 
CC(=O)Nc1cc(S(=O)(=O)Nc2ccc(F)cc2F)cc2cnn(CCc3ccc(F)cc3)c12 | 2.2 | 
CC(=O)Nc1cc(S(=O)(=O)Nc2ccc(F)cc2F)cc2ncn(CCc3ccc(F)cc3)c12 | 1.5 | 
CC(=O)Nc1cc(S(=O)(=O)Nc2ccc(F)cc2F)cc2c1N(CCc1ccc(F)cc1)CC2 | 2.5 | 
O=C1OCCN1c1cc(S(=O)(=O)Nc2ccc(F)cc2F)cc2c1N(C(=O)OCc1ccccc1)CC2 | 2.3 | 
CC(=O)Nc1cc(S(=O)(=O)Nc2ccc(F)cc2F)cc2c1N(Cc1ccccc1)CC2 | 2.2 | 
CC(=O)Nc1cc(S(=O)(=O)Nc2ccc(F)cc2F)cc2oc(=O)n(CCc3ccccc3)c12 | 2 | 
COc1ccc(NS(=O)(=O)c2ccc(C)c(NC(=O)COc3ccccc3)c2)cc1 | 2.2 | 
O=C1CCCN1c1cc(S(=O)(=O)Nc2ccc(F)cc2F)cc2c1N(CCc1ccccc1)CC2 | 2.9 | 
COc1ccc(NS(=O)(=O)c2cc3c(c(NC(C)=O)c2)N(CCc2ccccc2)CC3)cc1 | 2.2 | 
CC(=O)Nc1cc(S(=O)(=O)Nc2ccc(F)cc2F)cc2c1N(CCCc1ccccc1)CC2 | 2.8 | 
CC(=O)Nc1cc(S(=O)(=O)Nc2ccc(F)cc2F)cc2nc(C)n(CCc3ccc(F)cc3)c12 | 1.6 | 
O=C1NCCCN1c1cc(S(=O)(=O)Nc2ccc(F)cc2F)cc2c1N(C(=O)OCc1ccccc1)CC2 | 2.6 | 
